Assay results: ChEMBL document CHEMBL3108698, “Targeting low-druggability bromodomains: fragment based screening and inhibitor design against the BAZ2B bromodomain” (J Med Chem, 2013)

Assays:
[1] = target: Bromodomain-containing protein 2 (Homo sapiens) (UniProt P25440); test: Binding affinity to BRD2 bromodomain-1 (unknown origin) assessed as change in melting temperature at 100 uM by differential scanning fluorimetric analysis
Outline: (§1)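 SYPRO Orange (1:1000) thermal shift with 2 μM bromodomain and 100 μM compound (final), 0.1% DMSO final, in 10 mM HEPES, 500 mM NaCl, 5% glycerol, 0.5 mM TCEP. Tm taken as the minimum of the negative first derivative of the melt curve. Run in triplicate; averages reported.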

[2] = target: Bromodomain-containing protein 2 (Homo sapiens) (UniProt P25440); test: Binding affinity to BRD2 bromodomain-2 (unknown origin) assessed as change in melting temperature at 100 uM by differential scanning fluorimetric analysis; outline: as §1
[3] = target: CREB-binding protein (Homo sapiens) (UniProt Q92793); test: Binding affinity to CREBBP (unknown origin) assessed as change in melting temperature at 100 uM by differential scanning fluorimetric analysis; outline: as §1
[4] = target: Bromodomain adjacent to zinc finger domain protein 2B (Homo sapiens) (UniProt Q9UIF8); test: Displacement of biotinylated H3Kac14 peptide from His6-tagged human BAZ2B expressed in Escherichia coli BL21(DE3) at 200 uM after 30 mins by AlphaLISA assay relative to control
Chain of Bromodomain adjacent to zinc finger domain protein 2B (Homo sapiens) (Q9UIF8 whole entry, the tested form may be a part): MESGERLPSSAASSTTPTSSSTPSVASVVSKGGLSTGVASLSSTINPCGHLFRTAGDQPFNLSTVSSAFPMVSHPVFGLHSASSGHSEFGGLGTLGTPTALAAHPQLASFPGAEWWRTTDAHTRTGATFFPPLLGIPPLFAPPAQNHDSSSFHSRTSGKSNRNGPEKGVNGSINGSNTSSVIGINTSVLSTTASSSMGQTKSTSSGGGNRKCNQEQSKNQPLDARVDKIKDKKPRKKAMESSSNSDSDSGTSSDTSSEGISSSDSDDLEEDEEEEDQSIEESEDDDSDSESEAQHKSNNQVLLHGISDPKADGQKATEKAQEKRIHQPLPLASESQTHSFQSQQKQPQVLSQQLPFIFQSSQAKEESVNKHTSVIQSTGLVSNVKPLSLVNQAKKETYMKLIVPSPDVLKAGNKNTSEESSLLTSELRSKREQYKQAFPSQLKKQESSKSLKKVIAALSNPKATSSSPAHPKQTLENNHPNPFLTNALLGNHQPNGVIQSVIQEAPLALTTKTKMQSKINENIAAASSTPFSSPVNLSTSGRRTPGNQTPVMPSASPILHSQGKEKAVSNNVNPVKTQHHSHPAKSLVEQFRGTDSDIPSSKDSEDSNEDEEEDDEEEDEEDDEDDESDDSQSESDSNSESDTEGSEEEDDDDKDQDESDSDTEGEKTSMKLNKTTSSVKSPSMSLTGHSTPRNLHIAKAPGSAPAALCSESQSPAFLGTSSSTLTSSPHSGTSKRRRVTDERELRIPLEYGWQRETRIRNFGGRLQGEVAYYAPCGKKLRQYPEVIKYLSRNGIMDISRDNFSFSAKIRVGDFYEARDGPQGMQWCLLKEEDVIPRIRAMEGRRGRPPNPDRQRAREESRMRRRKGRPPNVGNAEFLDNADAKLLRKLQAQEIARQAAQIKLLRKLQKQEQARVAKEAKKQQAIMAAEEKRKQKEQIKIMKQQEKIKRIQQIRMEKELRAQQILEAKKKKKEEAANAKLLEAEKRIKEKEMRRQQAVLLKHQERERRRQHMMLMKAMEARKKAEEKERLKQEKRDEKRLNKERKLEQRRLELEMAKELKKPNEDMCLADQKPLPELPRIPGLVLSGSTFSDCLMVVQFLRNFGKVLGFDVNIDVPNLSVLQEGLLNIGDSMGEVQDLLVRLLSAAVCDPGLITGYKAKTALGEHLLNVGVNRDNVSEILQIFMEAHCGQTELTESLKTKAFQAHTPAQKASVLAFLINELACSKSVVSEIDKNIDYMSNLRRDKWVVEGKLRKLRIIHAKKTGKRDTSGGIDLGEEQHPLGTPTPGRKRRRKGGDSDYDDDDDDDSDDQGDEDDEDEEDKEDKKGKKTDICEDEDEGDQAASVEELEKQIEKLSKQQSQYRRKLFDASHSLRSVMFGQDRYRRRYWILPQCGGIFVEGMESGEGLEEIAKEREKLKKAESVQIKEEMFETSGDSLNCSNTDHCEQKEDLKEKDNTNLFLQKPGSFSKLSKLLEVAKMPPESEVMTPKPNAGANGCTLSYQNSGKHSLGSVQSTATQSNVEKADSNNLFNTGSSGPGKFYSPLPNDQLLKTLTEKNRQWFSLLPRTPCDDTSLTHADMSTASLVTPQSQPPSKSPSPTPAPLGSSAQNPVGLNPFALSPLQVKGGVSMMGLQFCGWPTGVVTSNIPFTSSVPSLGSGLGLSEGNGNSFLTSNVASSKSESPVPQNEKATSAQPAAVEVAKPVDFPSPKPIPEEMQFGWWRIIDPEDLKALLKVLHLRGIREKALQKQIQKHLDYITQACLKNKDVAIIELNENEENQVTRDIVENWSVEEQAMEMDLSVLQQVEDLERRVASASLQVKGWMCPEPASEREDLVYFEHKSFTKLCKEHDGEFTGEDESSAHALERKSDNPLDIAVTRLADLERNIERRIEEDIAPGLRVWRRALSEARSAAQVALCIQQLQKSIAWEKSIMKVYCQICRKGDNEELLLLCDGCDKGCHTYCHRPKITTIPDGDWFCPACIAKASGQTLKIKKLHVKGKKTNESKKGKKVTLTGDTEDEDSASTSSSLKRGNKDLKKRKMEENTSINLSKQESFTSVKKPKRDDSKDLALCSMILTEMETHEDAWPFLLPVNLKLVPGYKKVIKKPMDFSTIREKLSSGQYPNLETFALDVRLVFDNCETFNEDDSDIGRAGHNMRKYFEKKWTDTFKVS

Chain of Bromodomain-containing protein 2 (Homo sapiens) (P25440 whole entry, looked up): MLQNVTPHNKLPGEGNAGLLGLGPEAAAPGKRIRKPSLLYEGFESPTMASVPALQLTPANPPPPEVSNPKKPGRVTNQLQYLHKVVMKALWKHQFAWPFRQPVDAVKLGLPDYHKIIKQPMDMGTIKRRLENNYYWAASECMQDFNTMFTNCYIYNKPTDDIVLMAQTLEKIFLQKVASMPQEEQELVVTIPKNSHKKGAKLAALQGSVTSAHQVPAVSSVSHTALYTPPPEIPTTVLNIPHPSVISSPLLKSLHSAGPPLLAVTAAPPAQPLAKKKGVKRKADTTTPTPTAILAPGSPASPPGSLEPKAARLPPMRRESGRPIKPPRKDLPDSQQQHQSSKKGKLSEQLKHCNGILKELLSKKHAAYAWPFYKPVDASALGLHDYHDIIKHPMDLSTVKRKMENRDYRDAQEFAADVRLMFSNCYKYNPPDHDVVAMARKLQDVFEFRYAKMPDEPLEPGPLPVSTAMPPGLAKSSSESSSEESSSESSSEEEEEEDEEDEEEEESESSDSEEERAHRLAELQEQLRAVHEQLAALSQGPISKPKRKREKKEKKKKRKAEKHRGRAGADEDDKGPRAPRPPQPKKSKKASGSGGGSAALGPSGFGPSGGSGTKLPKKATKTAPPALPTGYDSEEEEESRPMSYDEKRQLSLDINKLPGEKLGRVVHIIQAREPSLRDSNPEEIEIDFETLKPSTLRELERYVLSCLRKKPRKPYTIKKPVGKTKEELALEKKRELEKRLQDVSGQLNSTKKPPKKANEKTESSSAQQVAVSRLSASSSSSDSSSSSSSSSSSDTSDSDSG

Row | SMILES | inhibition [4] | other results
1 | CNC(=O)N1CCc2[nH]c3ccc(Cl)cc3c2C1 | – | ΔTm [1]: -0.6 °C; ΔTm [2]: -0.2 °C; ΔTm [3]: 2.1 °C
2 | CC(=O)N1CCc2[nH]c3ccc(-c4cccnc4)cc3c2C1 | 55% | –
3 | CC(=O)N1CCc2[nH]c3ccc(Oc4ccccc4)cc3c2C1 | 65% | –
4 | CC(=O)N1CCc2[nH]c3ccc(Br)cc3c2C1 | – | ΔTm [1]: 7.3 °C; ΔTm [2]: 3.5 °C; ΔTm [3]: 8.1 °C
5 | CC(=O)N1CCc2[nH]c3c(O)ccc(Cl)c3c2C1 | 52% | –
6 | CC(=O)N1CCc2c(c3cc(Br)ccc3n2S(=O)(=O)c2ccc(C)cc2)C1 | 60% | –

The next lines start with results.

Row | inhibition [4] | SMILES | other results
7 | 65% | CC(=O)N1CCc2[nH]c3ccc(N(C)C(C)=O)cc3c2C1 | –
8 | 38% | CC(=O)N1CCc2c(c3cc(Br)ccc3n2C(=O)OC(C)(C)C)C1 | –
9 | 63% | CC(=O)N1CCc2c(c3cccc4c3n2C(=O)CN4C)C1 | –
10 | 70% | CC(=O)N1CCc2c(c3cccc4c3n2CCS4)C1 | –
11 | 48% | CC(=O)N1CCc2[nH]c3ccc(C(=O)O)cc3c2C1 | –
